The target in data set [1] is T1, Proteasome subunit beta type-8 (Homo sapiens) (UniProt P28062).
T1 sequence (whole entry): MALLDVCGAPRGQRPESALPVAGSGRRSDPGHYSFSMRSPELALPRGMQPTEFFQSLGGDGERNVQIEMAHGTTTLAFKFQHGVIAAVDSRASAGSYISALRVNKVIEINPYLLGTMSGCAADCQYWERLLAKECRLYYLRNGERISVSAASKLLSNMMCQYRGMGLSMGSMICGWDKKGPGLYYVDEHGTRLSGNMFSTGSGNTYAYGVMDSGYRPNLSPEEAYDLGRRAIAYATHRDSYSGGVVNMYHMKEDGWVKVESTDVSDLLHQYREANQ
Nature of the data set: Ratio of Kinact to Ki for immunoproteasome-20S subunit beta5i in human PBMC using suc-LLVY-AMC as substrate measured for 120 mins by fluorescence analysis. An outline of the steps: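 Progress curves of hu i-20S suc-LLVY-AMC hydrolysis recorded at several inhibitor concentrations. kobs for each curve fitted to equation I. kobs plotted against inhibitor concentration and fitted hyperbolically (two-step mechanism) to give kinact/KI.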

The species entered for data set [2] is Homo sapiens. Description: Ratio of Kinact/Ki for immunoproteasome-20S subunit beta5i in human PBMC to Kinact/Ki for constitutive proteasome 20S subunit beta5c in human RBC.
Data set [3] deals with T1, Proteasome subunit beta type-8 (Homo sapiens). Nature of the data set: Inhibition of immunoproteasome-20S subunit beta5i in human PBMC assessed as substrate hydrolysis using suc-LLVY-AMC as substrate by fluorescence analysis. The following applies: TDE = time-dependent effect. An outline of the steps:
(§1)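 Purified human i-20S preincubated with inhibitor for 15 min before suc-LLVY-AMC was added; inhibitor ranged from 9.8 nM to 100 μM. AMC fluorescence release read. IC50 from the concentration–response; where β2i/β1i inhibition exceeded 80% at 100 μM, IC50 was also determined.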

Data set [4] shares this target. Description: (§2) Inhibition of immunoproteasome-20S subunit beta5i in human PBMC assessed as substrate hydrolysis using suc-LLVY-AMC as substrate measured for 120 mins by fluorescence analysis.
For data set [5], the target named is T2, Proteasome subunit beta type-8 (Homo sapiens, UniProt P28062).
T2 sequence (P28062 whole entry): T1 sequence (whole entry)
The description is as §2.

For data set [6], the species on record is Homo sapiens. Description: Inhibition of constitutive proteasome 20S subunit beta5c in human RBC assessed as substrate hydrolysis using suc-LLVY-AMC as substrate measured for 120 mins by fluorescence analysis.
The target of data set [7] is T1, Proteasome subunit beta type-8 (Homo sapiens). The following applies: 1 nM.
Data set [8] shares this target. The following applies: 10 to 100 nM.
Data set [9] concerns the target T2, Proteasome subunit beta type-8. Description: Inhibition of immunoproteasome-20S subunit beta5i in human PBMC assessed as substrate hydrolysis using suc-LLVY-AMC as substrate preincubated for 15 mins prior to substrate challenge measured for 120 mins by fluorescence analysis. The gist of the method: as §1
Data set [10] can be described thus: Half life of the compound in RPMI medium at 75 uM by UPLC/MS analysis. It counts as physicochemical. An outline of the steps: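 Stability measured in tissue culture medium; reported as t1/2 in minutes.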
The target in a further data set is 26S proteasome. Nature of the data set: Inhibition of chymotrypsin-like activity of 26S proteasome in intact human Karpas 1106p cells assessed as substrate hydrolysis using Suc-LLVY-(D)-aminoluciferin as substrate after 3 hrs by cell-based Proteasome-Glo assay. An outline of the steps:
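Intact Karpas 1106p cells, a human lymphoma line that expresses i-20S constitutively without IFN-γ or TNF-α stimulation. 26S proteasome activity read by cell-based Proteasome-Glo luminescence over a range of inhibitor concentrations. EC50 derived from the dose–response.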

The target of data set [11] is T1, Proteasome subunit beta type-8 (Homo sapiens). Nature of the data set: Inhibition of immunoproteasome 20S subunit beta5i in human Karpas 1106p cell extract at 100 uM. The gist of the method:
(§3)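 Cell-free extracts of Karpas 1106p cells incubated with inhibitor at various concentrations. β5i activity in the lysate then measured; reported as percent inhibition at each concentration.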

Data set [12] shares this target. Nature of the data set: Inhibition of immunoproteasome 20S subunit beta5i in human Karpas 1106p cell extract at 1 uM. An outline of the steps:
as §3

Data set [13] has the same target. Description: Inhibition of immunoproteasome 20S subunit beta5i in human Karpas 1106p cells assessed as accumulation of polyubiquitinylated proteins at 2.5 to 25 uM after 4 hrs by western blot analysis. In kind it is cell-based. The gist of the method: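 Karpas 1106p cells treated with inhibitor at the indicated concentrations for 4 h at 37 °C. Polyubiquitinated proteins then detected by Western blot.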

Data set [14] shares this target. Description: Inhibition of immunoproteasome 20S subunit beta5i in human Karpas 1106p cell extract at 10 uM. The gist of the method: as §3

The source made the active and inactive calls. The calls are words filed in the database; no cut-off is given here. Bounds are passed on as bounds.

What is called inhibition is how much of the control response was suppressed. The term Ki denotes the equilibrium dissociation constant of an inhibitor or competing ligand from its target. In the case of `O=c1oc(-c2ccccc2)ns1`, the Ratio is 118 M⁻¹ s⁻¹ in data set [1], 8 in the data set filed under Homo sapiens [2] and 14.8 M⁻¹ s⁻¹ in the data set listed under Homo sapiens [6]. Further, the inhibition entry in [3] is “tde”. For the same compound, the Kinact in data set [4] was determined as 0.00093 s⁻¹. In [5], the Ki was 7.9 µM.
Consider `CC(C)(C)OC(=O)Nc1ccc(-c2nsc(=O)o2)cc1`, for which the Ratio in [1] came out at 341 M⁻¹ s⁻¹; in the data set filed under Homo sapiens [2], 142; in the data set filed under Homo sapiens [6] it was 2.4 M⁻¹ s⁻¹. For the same compound, in data set [4], the Kinact amounted to 0.00037 s⁻¹. Also, the Ki in data set [5] came to 1.1 µM.
Turning to `O=c1oc(-c2cccc(CN3CCOCC3)c2)ns1`, the Ratio worked out at 214 M⁻¹ s⁻¹ in data set [1], 93 in the data set filed under Homo sapiens [2] and 2.3 M⁻¹ s⁻¹ in the data set listed under Homo sapiens [6]. Further, the inhibition entry in data set [3] is “tde”. The Kinact in data set [4] amounted to 0.00026 s⁻¹. The Ki in data set [5] is 1.2 µM.
As for `O=c1oc(-c2ccc3[nH]ccc3c2)ns1`, the Ratio in [1] worked out at 225 M⁻¹ s⁻¹; in the data set filed under Homo sapiens [2], 1730; in the data set filed under Homo sapiens [6], 0.13 M⁻¹ s⁻¹. In addition, the inhibition entry in data set [3] was “tde”. Also, the Kinact in data set [4] worked out at 0.00026 s⁻¹. In addition, in data set [5], the Ki came out at 1.1 µM.
`O=c1oc(-c2cccc([N+](=O)[O-])c2)ns1`: the Ratio in data set [1] turned out to be 913 M⁻¹ s⁻¹; in the data set listed under Homo sapiens [2], 89; in the data set filed under Homo sapiens [6], 10.3 M⁻¹ s⁻¹. In addition, in data set [3], the inhibition entry was “tde”. The Kinact in [4] was 0.00038 s⁻¹. Also, the Ki in data set [5] stood at 0.42 µM.
For the compound `O=c1oc(-c2ccccc2C(F)(F)F)ns1`, the Ratio in data set [1] came to 187 M⁻¹ s⁻¹; in the data set filed under Homo sapiens [2], 117; in the data set listed under Homo sapiens [6], 1.6 M⁻¹ s⁻¹. The inhibition result in [3] was “tde”. Further, in data set [4], the Kinact came out at 0.00033 s⁻¹. In addition, in [5], the Ki was found to be 1.8 µM.
For `CC(=O)N[C@@H](Cc1ccccc1)C(=O)Nc1ccc(-c2nsc(=O)o2)cc1`, the Ratio in [1] was found to be 193 M⁻¹ s⁻¹; in the data set listed under Homo sapiens [2] it was 1490; in the data set filed under Homo sapiens [6], 0.13 M⁻¹ s⁻¹. For the same compound, the inhibition entry in data set [3] was “tde”. Further, in data set [4], the Kinact is 0.0001 s⁻¹. Moreover, the Ki in [5] amounted to 0.52 µM.
Take `CC(C)C[C@H](NC(=O)[C@H](Cc1ccccc1)NC(=O)c1cnccn1)B(O)O`: the inhibition was 58% in data set [7] and 90% in data set [8].
On to `O=c1oc(-c2cc(O)c(O)c(O)c2)ns1`, for which the Ratio in data set [1] is 239 M⁻¹ s⁻¹; in the data set filed under Homo sapiens [2] it was 171; in the data set filed under Homo sapiens [6], 1.4 M⁻¹ s⁻¹. Also, in [3], the inhibition result was “tde”. Moreover, the Kinact in [4] came out at 0.00042 s⁻¹. Moreover, the Ki in data set [5] came to 1.7 µM.
For `CC(=O)N[C@H](Cc1ccccc1)C(=O)Nc1cccc(-c2nsc(=O)o2)c1`, the values for the Ratio (in data set [1]; in the data set listed under Homo sapiens [2]; in the data set listed under Homo sapiens [6]) were 6.6 M⁻¹ s⁻¹, 19 and 0.34 M⁻¹ s⁻¹, respectively.
For the compound `O=c1oc(-c2ccccn2)ns1`, the values for the Ratio (in data set [1]; in the data set listed under Homo sapiens [2]; in the data set filed under Homo sapiens [6]) were 129 M⁻¹ s⁻¹, 645 and 0.2 M⁻¹ s⁻¹, respectively. For the same compound, in [4], the Kinact came out at 0.00025 s⁻¹. In data set [5], the Ki came out at 2 µM.
With `[N-]=[N+]=Nc1ccc(-c2nsc(=O)o2)cc1`, the Ratio in [1] turned out to be 263 M⁻¹ s⁻¹; in the data set filed under Homo sapiens [2] it was 11; in the data set filed under Homo sapiens [6] it was 23.7 M⁻¹ s⁻¹. The inhibition result in data set [3] was “tde”. For the same compound, the Kinact in data set [4] is 0.00092 s⁻¹. Also, the Ki in [5] was 3.5 µM.
As for `O=c1oc(-c2ccc(-c3ccccc3)cc2)ns1`, the Ratio in data set [1] worked out at 1090 M⁻¹ s⁻¹; in the data set filed under Homo sapiens [2], 4750; in the data set listed under Homo sapiens [6], 0.23 M⁻¹ s⁻¹. In addition, the Kinact in data set [4] came to 0.00154 s⁻¹. Further, the Ki in data set [5] turned out to be 1.4 µM.
Broadly, the IC50 is the midpoint of a concentration-inhibition curve. For the compound `Cc1sc(-c2nsc(=O)o2)cc1[N+](=O)[O-]`, the Ratio in data set [1] worked out at 1010 M⁻¹ s⁻¹; in the data set filed under Homo sapiens [2] it was 100; in the data set filed under Homo sapiens [6], 10.1 M⁻¹ s⁻¹. In addition, the Kinact in data set [4] worked out at 0.00077 s⁻¹. Further, the Ki in data set [5] was found to be 0.76 µM. Further, the IC50 in [9] worked out at 0.22 µM.
On to `O=c1oc(-c2cccc(F)c2)ns1`, for which the values for the Ratio (in data set [1]; in the data set filed under Homo sapiens [2]; in the data set listed under Homo sapiens [6]) were 20 M⁻¹ s⁻¹, 1.5 and 13.2 M⁻¹ s⁻¹, respectively.
As for `O=c1oc(-c2cccc(-c3ccccc3)c2)ns1`, the Ratio came out at 168 M⁻¹ s⁻¹ in data set [1], 420 in the data set filed under Homo sapiens [2] and 0.4 M⁻¹ s⁻¹ in the data set filed under Homo sapiens [6]. The inhibition result in [3] is “tde”. Further, the Kinact in data set [4] was found to be 0.001 s⁻¹. The Ki in [5] was determined as 6 µM.
As a reminder, the half-life is how long it takes for the measured level to halve. A low value points to rapid decline. As usually defined, the EC50 is the concentration needed to bring the measured effect to its halfway point. `CC(=O)N[C@H](Cc1ccccc1)C(=O)Nc1ccc(-c2nsc(=O)o2)cc1`: the Ratio in data set [1] is 151 M⁻¹ s⁻¹; in the data set filed under Homo sapiens [2], 215; in the data set filed under Homo sapiens [6], 0.7 M⁻¹ s⁻¹. In data set [10], this compound showed a half-life at 75 µM of 0.878 h. Also, the EC50 on 26S proteasome is 15.4 µM. The Kinact in data set [4] is 0.00053 s⁻¹. Besides, in [5], the Ki was 3.5 µM. Moreover, the inhibition result in data set [11] and in data set [13] was “Active” each time. The results for the inhibition in [12] and in [14] were 40% and 65%, respectively.
As for `CC(=O)Nc1cccc(-c2nsc(=O)o2)c1`, the figures for the Ratio (in [1]; in the data set filed under Homo sapiens [2]; in the data set filed under Homo sapiens [6]) were 83 M⁻¹ s⁻¹, 26 and 3.2 M⁻¹ s⁻¹, respectively. Besides, the half-life at 75 µM in data set [10] was found to be 1.36 h. For the same compound, the EC50 on 26S proteasome amounted to 4.2 µM. Moreover, the inhibition result in [11] and in [13] was “Active” each time. Also, the results for the inhibition in data set [12] and in data set [14] were 60% and above 90%, respectively.

These data come from ChEMBL document CHEMBL3259678 (ACS Med Chem Lett, 2014).
